High-throughput results (PubChem)
Hits are enriched below; roughly 2.5% of the tested compounds scored in any of these assays.
EP2 mod: EP2 receptor modulators, cAMP readout, primary screen, cell-based, HTRF cAMP, PGE2 stimulation. Prostaglandin E2 receptor EP2 subtype (Homo sapiens), P43116. EP2-expressing cells, cAMP HTRF FRET, PGE2 co-stimulation. induction, % at 25 µM. actives 0.83% (n = 260,000). AID 940, 2007;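 active means compounds whose cAMP rise, as percent of the full-agonist control response, exceeds 60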;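 further: rat C6 glioma line stably carrying human EP2 under a CMV promoter; the protocol text gives 20 µM as final concentration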
PHOSPHO1 block: PubChem AID 1565; recombinant PHOSPHO1, absorbance phosphatase assay; Phosphoethanolamine/phosphocholine phosphatase (Homo sapiens), Q8TCT1; inhibition, % at 13.3 µM; actives 1.1% (n = 290,000); in the data active means inhibition above about 60%
PGE2 EP2 inh: human EP2 receptor antagonists, primary screen, TR-FRET cAMP, C6 glioma cells. C6 glioma cells expressing human EP2; cells stimulated with saturating PGE2. inhibition, % at 25 µM. actives 0.52% (n = 260,000). AID 1422, 2008;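 active means percent inhibition above 40 after rounding to a whole number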;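 further: rat C6 glioma host cells with rolipram phosphodiesterase inhibitor present; the protocol text gives 20 µM as final concentration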
HKDC1 inhibitor: HKDC1 hexokinase inhibitors, primary screen, biochemical, fluorescence, uHTS; Q2TB90; recombinant HKDC1, G6PDH/diaphorase resazurin coupled fluorescence; inhibition, % at 20 µM; actives 0.16% (n = 340,000);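 active means inhibition above about 35% when tested at 20 µM, limit read from the data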
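Test system: HK5 enzyme. Quantity: 5 µg/mL HK5 final. Reagent: glucose and ATP substrates. Schedule: 90 min reaction incubation at room temperature, dark. Technique: resazurin-to-resorufin fluorescence via G6PDH and diaphorase coupling, 525/613 nm. Control set: DMSO wells with and without enzyme mix.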
PfGluPho inh: PfG6PD enzyme inhibitors, primary screen, biochemical, fluorescence intensity, uHTS; glucose-6-phosphate dehydrogenase-6-phosphogluconolactonase (Plasmodium falciparum 3D7); PfGluPho enzyme, NADPH resazurin-diaphorase fluorescence; inhibition, % at 20 µM; actives 0.78% (n = 350,000);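 active means inhibition reaching at least a set limit at 20 µM in the primary screen, cut at about 59% in these data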
TbHK1 inh: Trypanosoma brucei hexokinase 1 inhibitors, primary screen, biochemical, G6PDH-coupled NADH absorbance, MLSCN library | hexokinase 1 [Trypanosoma brucei] | recombinant TbHK1, G6PDH-coupled NADH A340 | inhibition, % at 10 µM | actives 0.11% (n = 220,000);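 active means inhibition of 50% or more in the single-dose primary screen; inactive means inhibition below 50%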
Numbers stand for hits; i = inactive; nt = no result shown; ! = not active in a repeat.

SMILES | EP2 mod | PHOSPHO1 block | PGE2 EP2 inh | HKDC1 inhibitor | PfGluPho inh | TbHK1 inh
CCN(CC)S(=O)(=O)c1cccc(-c2n[nH]c(=S)n2/N=C/c2ccc(OC(F)F)cc2)c1 | i | i | i | i | i | i
O=C(O)CSc1nnc(-c2ccccc2Br)n1-c1cccc(C(F)(F)F)c1 | i | i | i | i | i | i
O=C(O)c1ccc(/C=N/n2cc(-c3ccccc3)[nH]c2=S)cc1 | i | 97.3 | i | i | i | i
O=c1oc2cc(O)c(Cl)cc2c2ccccc12 | 61.4 | i | i | i | i | i
COc1cc(NS(=O)(=O)c2ccc(NC(=S)NC(=O)c3sc4ccccc4c3Cl)cc2)ncn1 | i | i | 52 | i | i | i
CCN1C/C(=C\c2cccc([N+](=O)[O-])c2)C(=O)/C(=C/c2cccc([N+](=O)[O-])c2)C1 | i | i | i | 42.5 | i | i
Cn1cc([N+](=O)[O-])c(C(=O)Nc2nc(-c3ccc(Cl)cc3)cs2)n1 | i | i | 75.4 | i | i | i
c1ccc2oc(-c3[nH]ncc3CN(Cc3ccncc3)CC3CCCO3)cc2c1 (stereo not given) | i | 60 | i | i | i | i
CCc1c(C)nc(SCC(=O)Nc2ccc(C)c(C)c2)[nH]c1=O | i | nt | i | nt | nt | nt
CCCCOc1ccc2c(C)cc(=O)oc2c1OCCCC | 62 | i | i | i | i | i
CC1=C(C(=O)Nc2cccnc2)C(c2cccnc2)n2nc(-c3cccs3)nc2N1 (stereo not given) | i | 62.3 | i | i | i | i
O=C1c2ccccc2-n2c1nc1ccccc1c2=O | i | i | 53.9 | i | i | i
O=C(CCCC(=O)N(CC(=O)NC1CCCC1)C1CCCCC1)Nc1ccccn1 | i | nt | i | nt | nt | nt
COc1cc(C(=S)N2CCCC2)cc(OC)c1O | i | 76 | i | i | i | i
Cc1ccc(C)c(C(=O)CSc2n[nH]c(C)n2)c1 | i | i | i | i | i | i
COc1ccc(OCC(=O)NC(=S)Nc2ccc(S(=O)(=O)Nc3cc(OC)nc(OC)n3)cc2)cc1 | i | i | 64 | i | i | i
O=c1oc2ccccc2c2c1nnn2C1CCN(Cc2ccccc2)CC1 | i | nt | 73.7 | nt | nt | nt
CC(/C=N/n1c(-c2ccc(C)cc2)n[nH]c1=S)=C\c1ccco1 | i | i | i | i | i | i
COc1ccc(C2c3sc(=O)[nH]c3SCC2C(N)=O)cc1 (stereo not given) | i | i | i | i | i | i
COc1cc2nc(-c3ccc(Br)o3)oc(=O)c2cc1OC | i | i | 40 | i | i | i
C[C@]12CC[C@H](O)C[C@@H]1CC[C@H]1[C@H]2CC[C@]2(C)[C@@H]1CC[C@H]2c1cc(C(F)(F)F)n[nH]1 | i | nt | 55 | nt | nt | nt
O=C(NCCO)C(=O)c1c(-c2ccc(Cl)cc2)cc2ccccn12 | i | i | i | i | i | i
Cc1ccc2occ(CN3CCc4nc(N5CCCC(C)C5)[nH]c(=O)c4C3)c(=O)c2c1 (stereo not given) | i | nt | i | nt | nt | nt
Cc1cc(C)cc(NC(=O)Nc2ccc3c(c2)N(C)C(=O)CS3)c1 | i | i | 43.3 | i | i | i
O=C(Cc1cccc2ccccc12)N/N=C/c1ccc(Sc2cccc3cccnc23)o1 | i | 80 | nt | nt | nt | i
SMILES | EP2 mod | PHOSPHO1 block | PGE2 EP2 inh | HKDC1 inhibitor | PfGluPho inh | TbHK1 inh
Cc1cc(C(=O)O)c(CSCc2cc(C(=O)O)oc2C)o1 | i | 76.1 | i | i | i | i
CC(=O)c1sc(-c2ccccc2)cc1NS(=O)(=O)c1ccc(C)cc1 | i | i | 74 | i | i | i
O=C(O)c1ccccc1-c1ccccc1C(=O)Nc1ccc2c(c1)[nH]c(=O)c1ccccc12 | i | i | 46! | i | i | i
COc1ccc(C2/C(=C(/O)c3ccc(C)cc3)C(=O)C(=O)N2CC2CCCO2)c(OC)c1 (stereo not given) | i | nt | i | nt | nt | nt
COc1cc(/C=N/n2c(-c3ccccc3)n[nH]c2=S)cc(OC)c1O | i | i | i | i | i | i
CC(O)CN(Cc1ccc2c(c1)OCO2)Cc1ccnc2ccc(Cl)cc12 (stereo not given) | i | nt | i | nt | nt | nt
Cc1ccc2c(c1)C(c1ccc(N(C)C)cc1)=NNC(c1cccnc1)=N2 | i | nt | i | nt | nt | nt
CCN(CC)c1ccc(-c2nc3cnccn3c2NCC2CCCO2)c(OC)c1 (stereo not given) | i | nt | nt | nt | nt | nt
Cc1cccc(NC(=S)NNC(=S)NCc2ccccc2)c1 | i | 77.5 | i | i | i | i
Cc1cc2ccccc2c[n+]1CC(O)C[n+]1cc2ccccc2cc1C | i | nt | 54.6 | nt | nt | nt
COc1ccc(C2(CNC(=O)c3cccc([N+](=O)[O-])c3)CCCCC2)cc1OC | i | i | i | i | i | i
COCc1cc(=O)n2[nH]c(C)cc2n1 | i | i | i | i | i | i
CC(=O)Oc1cc(NC(=O)CC2SC(N)=NC2=O)cc(OC(C)=O)c1 (stereo not given) | i | nt | i | nt | nt | nt
